Results from ChEMBL document CHEMBL4311953, “Targeting DNA Repair in Tumor Cells via Inhibition of ERCC1-XPF” (J Med Chem, 2019).
Values belong to the compound of their own block, whether it stands above or below them. Active and inactive are the calls of the source. The rule behind the calls is not given here.

Key:
[1] = target: T1, DNA excision repair protein ERCC-1/DNA repair endonuclease XPF (Homo sapiens) (UniProt P07992+Q92889); experiment: Inhibition of human His6-tagged ERCC1-XPF endonuclease activity expressed in Escherichia coli BL21 (DE3) at 8 uM using [6-FAM-5'-CAGCGCTCGG(20T)CCGAGCGCTG-3'-dabcyl] as substrate measured for 12 mins by fluorescence assay
Outline: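 Real-time incision of 100 nM 6-FAM/dabcyl stem-loop substrate by 25 ng recombinant ERCC1-XPF in 50 mM Tris-Cl pH 8, 20 mM NaCl, 0.5 mM DTT, 0.75 mM MnCl₂ at 25°C; fluorescence (ex 485/em 520 nm) read for 12 min.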

[2] = Stability of the compound in human liver microsomes; format: ADME, Microsome
[3] = Efflux ratio of permeability in human Caco2 cells; format: ADME, cell-based; conditions: Caco-2
[4] = target: T2, Cytochrome P450 1A2 (Homo sapiens, UniProt P05177); experiment: Inhibition of CYP1A2 (unknown origin); format: ADME
T2 sequence (P05177 whole entry): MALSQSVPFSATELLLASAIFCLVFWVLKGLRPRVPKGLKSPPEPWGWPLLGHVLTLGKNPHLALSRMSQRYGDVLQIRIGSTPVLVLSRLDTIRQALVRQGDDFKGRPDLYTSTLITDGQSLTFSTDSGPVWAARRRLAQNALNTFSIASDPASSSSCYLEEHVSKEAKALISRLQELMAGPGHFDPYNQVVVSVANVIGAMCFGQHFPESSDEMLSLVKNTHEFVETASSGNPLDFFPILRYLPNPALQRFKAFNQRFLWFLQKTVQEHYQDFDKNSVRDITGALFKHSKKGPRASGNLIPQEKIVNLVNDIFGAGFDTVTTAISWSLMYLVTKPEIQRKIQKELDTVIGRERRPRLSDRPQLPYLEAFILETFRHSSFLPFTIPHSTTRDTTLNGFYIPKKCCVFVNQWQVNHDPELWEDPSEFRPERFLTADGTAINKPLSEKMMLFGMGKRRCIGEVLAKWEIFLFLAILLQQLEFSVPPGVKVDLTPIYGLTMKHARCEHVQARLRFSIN

[5] = target: Cytochrome P450 2C9 (Homo sapiens, UniProt P11712); experiment: Inhibition of CYP2C9 (unknown origin); format: ADME
[6] = target: Cytochrome P450 2C19 (Homo sapiens, UniProt P33261); experiment: Inhibition of CYP2C19 (unknown origin); format: ADME
[7] = target: Cytochrome P450 2D6 (Homo sapiens, UniProt P10635); experiment: Inhibition of CYP2D6 (unknown origin); format: ADME
[8] = target: Cytochrome P450 3A4 (Homo sapiens, UniProt P08684); experiment: Inhibition of CYP3A4 (unknown origin) using midazolam as substrate; format: ADME
[9] = Protein binding in serum (unknown origin); format: ADME, cell-free
[10] = target: T3, DNA excision repair protein ERCC-1/DNA repair endonuclease XPF (Homo sapiens, UniProt P07992+Q92889)
T3 sequence (P07992 whole entry): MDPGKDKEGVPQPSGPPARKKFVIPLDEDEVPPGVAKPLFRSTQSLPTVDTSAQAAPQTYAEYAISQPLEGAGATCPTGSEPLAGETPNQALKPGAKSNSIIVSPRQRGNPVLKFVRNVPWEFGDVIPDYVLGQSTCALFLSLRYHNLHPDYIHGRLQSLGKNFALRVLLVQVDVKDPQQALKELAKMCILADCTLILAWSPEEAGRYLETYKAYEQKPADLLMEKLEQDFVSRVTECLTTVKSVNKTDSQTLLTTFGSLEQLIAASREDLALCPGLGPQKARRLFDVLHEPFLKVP
T3 sequence (Q92889 whole entry): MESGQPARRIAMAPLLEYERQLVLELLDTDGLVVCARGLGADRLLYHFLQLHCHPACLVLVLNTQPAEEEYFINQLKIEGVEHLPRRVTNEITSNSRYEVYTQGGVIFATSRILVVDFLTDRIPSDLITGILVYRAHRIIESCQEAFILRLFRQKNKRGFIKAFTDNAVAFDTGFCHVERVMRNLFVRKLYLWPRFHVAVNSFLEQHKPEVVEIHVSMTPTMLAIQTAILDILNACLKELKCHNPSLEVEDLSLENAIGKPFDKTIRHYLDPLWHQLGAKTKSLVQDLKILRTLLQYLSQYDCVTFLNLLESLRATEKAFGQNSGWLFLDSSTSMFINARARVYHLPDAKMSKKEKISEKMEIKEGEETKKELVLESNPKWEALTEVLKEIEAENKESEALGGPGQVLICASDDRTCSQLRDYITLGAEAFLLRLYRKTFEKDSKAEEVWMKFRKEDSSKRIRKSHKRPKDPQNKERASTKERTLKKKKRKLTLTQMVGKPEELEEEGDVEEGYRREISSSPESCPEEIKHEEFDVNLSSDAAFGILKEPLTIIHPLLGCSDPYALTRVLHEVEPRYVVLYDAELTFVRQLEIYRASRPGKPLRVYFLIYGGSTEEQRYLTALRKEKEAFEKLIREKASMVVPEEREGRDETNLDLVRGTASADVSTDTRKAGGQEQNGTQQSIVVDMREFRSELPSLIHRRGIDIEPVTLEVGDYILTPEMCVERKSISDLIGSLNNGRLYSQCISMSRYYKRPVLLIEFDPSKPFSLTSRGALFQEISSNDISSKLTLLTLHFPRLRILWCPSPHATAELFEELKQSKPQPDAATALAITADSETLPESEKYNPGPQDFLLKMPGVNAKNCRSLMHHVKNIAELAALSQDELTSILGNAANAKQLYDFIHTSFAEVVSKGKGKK

[11] = target: T1, DNA excision repair protein ERCC-1/DNA repair endonuclease XPF (Homo sapiens); experiment: Time dependent inhibition of human His6-tagged ERCC1-XPF endonuclease activity expressed in Escherichia coli BL21 (DE3) at 3 uM using [6-FAM-5'-CAGCGCTCGG(20T)CCGAGCGCTG-3'-dabcyl] as substrate in presence of 5 to 10% DMSO by fluorescence assay
Outline: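 ERCC1-XPF preincubated with 3 μM compound in 10% or 5% DMSO; reactions started at T0 with substrate, or at T12 […]. Same stem-loop incision read-out (ex 485/em 520) in Tris-Cl pH 8, MnCl2 buffer at 25°C.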

[12] = target: T1, DNA excision repair protein ERCC-1/DNA repair endonuclease XPF (Homo sapiens); experiment: Binding affinity to human His6-tagged ERCC1-XPF expressed in Escherichia coli BL21 (DE3) assessed as tryptophan fluorescence quenching at 2 uM by spectrofluorimetric method relative to control
Outline: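 Intrinsic tryptophan fluorescence of purified ERCC1-XPF (13–20 nM) with 2 μM ligand added from stock, protein dilution kept below 3%; excitation 295 nm, quenching read at 330 nm, room temperature.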

[13] = Binding affinity to 6-FAM-5'-CAGCGCTCGG(20T)CCGAGCGCTG-3'-dabcyl DNA (unknown origin) by spectrofluorimetric method
Outline: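 FAM/dabcyl-labelled stem-loop DNA substrate excited at 490 nm, emission at 520 nm followed as a function of ligand concentration; Kd obtained by nonlinear regression assuming unimodal binding.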

[14] = target: T1, DNA excision repair protein ERCC-1/DNA repair endonuclease XPF (Homo sapiens); experiment: Binding affinity to human N-terminal His6-tagged RED-tris-NTA labelled ERCC1 (96 to 297 residues)-XPF (667 to 916 residues) expressed in Escherichia coli BL21 (DE3) at 10 uM measured after 20 mins by microscale thermophoresis assay
Outline: (§1)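 Truncated His-tagged dERCC1 (96-297) and dXPF (667-916) from BL21(DE3), labelled with RED-tris-NTA, at 20 nM singly or as equimolar dimer in 20 mM HEPES pH 7.4, 50 mM NaCl, 1 mM DTT, 2 mM MgCl2, 5% glycerol, 0.01% CHAPS; 10 μM compound or DMSO, 20 min room temperature; MST at high power, 670 nm emission.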

[15] = Binding affinity to RED-tris-NTA at 10 uM measured after 20 mins by microscale thermophoresis assay; outline: as §1
[16] = target: T1, DNA excision repair protein ERCC-1/DNA repair endonuclease XPF (Homo sapiens); experiment: (§2) Inhibition of ERCC1-XPF-mediated nucleotide excision repair in human HCT116 cells assessed as reduction in removal of UV-induced cyclobutane pyrimidine dimer by measuring cyclobutane pyrimidine dimer level at 2 uM incubated for 1 hr prior to compound washout followed by 8 J/m2 UV irradiation and subsequent compound addition and measured after 24 hrs by DAPI staining-based immunofluorescence assay (reference value: 80%); format: cell-based; parameters: scale not given: the % may be the effect or the level left
Outline: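 HCT-116 cells on coverslips, 1 h compound pretreatment, 8 J/m² UV-C (254 nm), then fresh medium with compound at 37°C up to 24 h. Fixed, HCl-denatured, stained with anti-thymine dimer antibody plus fluorescent secondary, DAPI mount. Intensity from 50 random cells per treatment, normalized; Student's t-test.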

[17] = tested on: HCT-116; experiment: Phototoxicity against human HCT116 cells assessed as reduction in colony formation at 2 uM incubated for 1 hr prior to compound washout followed by 254 nm UV irradiation and subsequent compound addition measured after 10 days by crystal violet staining-based assay; format: functional, cell-based
Outline: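 HCT-116 cells plated in triplicate (100-800 cells), attached overnight, treated 1 h with 1 or 2 μM compound, exposed to 0-10 J/m² 254 nm UV-C, then grown 10 days with inhibitor at 37°C, 5% CO₂. Crystal violet stained colonies counted; plating efficiency and surviving fraction calculated; three independent sets.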

[18] = tested on: HCT-116; experiment: (§3) Potentiation of cyclophosphamide-induced cytotoxicity against human HCT116 cells assessed as reduction in colony formation at 2 uM incubated for 4 hrs prior to 50 uM cyclophosphamide addition for 24 hrs followed by compound washout and subsequent compound redosing and measured after 8 days by crystal violet staining-based assay; format: functional, cell-based
Outline: (§4)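 HCT-116 cells plated in triplicate, attached overnight, pretreated 4 h with 1 or 2 μM compound, then cyclophosphamide (0-300 μM) added for 24 h; medium replaced with compound alone and incubated 8 more days at 37°C, 5% CO₂. Crystal violet colonies counted, surviving fraction calculated; three independent sets, Student's t-test.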

[19] = tested on: HCT-116; experiment: as §3, with “300” for “50”; format: functional; parameters: scale not given: the % may be the effect or the level left; outline: as §4
[20] = tested on: HCT-116; experiment: as §3, with “human XPF-knockout” for “human”; format: functional, cell-based
[21] = tested on: HCT-116; experiment: as §3, with “human XPF-knockout” for “human”, “300” for “50”; format: functional; parameters: scale not given: the % may be the effect or the level left
[22] = tested on: HCT-116; experiment: Cytotoxicity against human HCT116 cells assessed as reduction in colony formation at 1 to 2 uM; conditions: hct-116, 2 µM
[23] = target: T1, DNA excision repair protein ERCC-1/DNA repair endonuclease XPF (Homo sapiens); experiment: as §2, with “dimer” for “dimer by measuring cyclobutane pyrimidine dimer level”, “assay” for “assay (reference value: 80%)”; format: cell-based
Outline: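 HCT-116 cells on coverslips pretreated 1 h with compound, then 8 J/m² UV-C (254 nm) and re-fed medium with compound; incubated at 37°C up to 24 h. Methanol-fixed, HCl-denatured cells stained with anti-thymine dimer antibody and fluorescent secondary, DAPI mounted. Intensity quantified from 50 random cells per treatment; Student's t-test.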

Cytochrome P450 3A4, sequence (P08684 whole entry): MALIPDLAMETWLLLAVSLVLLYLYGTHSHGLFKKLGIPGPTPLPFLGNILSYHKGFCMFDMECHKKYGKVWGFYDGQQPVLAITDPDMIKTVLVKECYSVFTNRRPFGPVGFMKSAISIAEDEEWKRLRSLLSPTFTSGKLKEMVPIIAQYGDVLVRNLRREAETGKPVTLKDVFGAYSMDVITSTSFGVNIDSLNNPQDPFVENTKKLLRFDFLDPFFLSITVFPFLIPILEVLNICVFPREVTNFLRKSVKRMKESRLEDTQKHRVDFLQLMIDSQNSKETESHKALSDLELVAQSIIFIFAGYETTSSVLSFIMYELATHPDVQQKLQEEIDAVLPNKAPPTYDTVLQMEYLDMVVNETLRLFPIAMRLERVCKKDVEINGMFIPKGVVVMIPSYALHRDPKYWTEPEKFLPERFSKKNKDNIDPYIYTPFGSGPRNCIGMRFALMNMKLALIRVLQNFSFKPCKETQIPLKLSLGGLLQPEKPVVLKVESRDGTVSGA
Cytochrome P450 2C9, sequence (P11712 whole entry): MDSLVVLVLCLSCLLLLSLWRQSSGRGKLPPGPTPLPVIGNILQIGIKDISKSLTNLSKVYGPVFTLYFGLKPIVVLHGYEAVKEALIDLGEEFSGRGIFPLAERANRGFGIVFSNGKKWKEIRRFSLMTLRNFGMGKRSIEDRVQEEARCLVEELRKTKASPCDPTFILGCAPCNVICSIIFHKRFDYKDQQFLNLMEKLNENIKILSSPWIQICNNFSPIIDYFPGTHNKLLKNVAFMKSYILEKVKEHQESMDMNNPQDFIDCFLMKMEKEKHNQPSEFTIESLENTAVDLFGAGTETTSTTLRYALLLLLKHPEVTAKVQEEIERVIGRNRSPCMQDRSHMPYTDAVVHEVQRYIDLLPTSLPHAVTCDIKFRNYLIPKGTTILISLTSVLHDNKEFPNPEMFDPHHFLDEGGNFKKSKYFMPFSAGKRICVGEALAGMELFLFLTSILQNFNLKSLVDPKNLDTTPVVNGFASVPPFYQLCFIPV
Cytochrome P450 2D6, sequence (P10635 whole entry): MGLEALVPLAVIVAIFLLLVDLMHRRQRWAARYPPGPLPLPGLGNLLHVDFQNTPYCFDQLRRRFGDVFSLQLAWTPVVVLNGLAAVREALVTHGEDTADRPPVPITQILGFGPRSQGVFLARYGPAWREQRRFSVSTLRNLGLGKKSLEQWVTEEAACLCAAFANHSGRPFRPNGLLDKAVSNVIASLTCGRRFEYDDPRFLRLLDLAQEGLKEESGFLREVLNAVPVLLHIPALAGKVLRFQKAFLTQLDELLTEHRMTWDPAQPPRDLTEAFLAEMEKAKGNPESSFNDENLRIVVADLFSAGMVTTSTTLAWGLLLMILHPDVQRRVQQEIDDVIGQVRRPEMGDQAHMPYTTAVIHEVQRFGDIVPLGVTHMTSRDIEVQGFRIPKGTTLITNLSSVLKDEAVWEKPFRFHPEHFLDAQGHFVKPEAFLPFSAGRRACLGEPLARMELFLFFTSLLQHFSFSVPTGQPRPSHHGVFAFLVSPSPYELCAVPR
Cytochrome P450 2C19, sequence (P33261 whole entry): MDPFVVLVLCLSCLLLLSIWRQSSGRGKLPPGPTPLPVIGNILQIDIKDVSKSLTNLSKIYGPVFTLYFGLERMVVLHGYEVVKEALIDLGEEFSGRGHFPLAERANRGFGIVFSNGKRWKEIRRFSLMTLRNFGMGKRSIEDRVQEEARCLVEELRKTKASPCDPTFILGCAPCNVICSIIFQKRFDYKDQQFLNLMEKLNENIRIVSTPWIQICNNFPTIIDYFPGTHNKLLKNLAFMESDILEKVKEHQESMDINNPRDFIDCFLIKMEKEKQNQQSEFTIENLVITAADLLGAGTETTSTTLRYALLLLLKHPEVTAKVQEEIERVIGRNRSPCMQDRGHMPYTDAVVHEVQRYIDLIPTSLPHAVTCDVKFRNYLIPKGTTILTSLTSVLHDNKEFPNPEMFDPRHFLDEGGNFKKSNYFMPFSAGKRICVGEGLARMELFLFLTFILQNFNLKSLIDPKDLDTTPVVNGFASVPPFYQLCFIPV

Structure (SMILES): COc1ccc2nc3cc(Cl)ccc3c(Nc3ccc(O)c(CN4CCN(C)CC4)c3)c2c1
inhibition [1]: Active | Stability [2]: Unstable | efflux ratio [3]: 11.2 | IC50 [4]: 10 to 50 µM | IC50 [5]: 10 to 50 µM | IC50 [6]: 10 to 50 µM | IC50 [7]: 1000 to 10000 nM | IC50 [8]: 1000 to 10000 nM | PB [9]: Active | IC50 [10]: 1860 nM

inhibition [1]: Active
Structure (SMILES): COc1ccc2nc3cc(Cl)ccc3c(Nc3ccc(O)c(CN4CCN(C5CCCCC5)CC4)c3)c2c1

inhibition [1]: Active | TDI [11]: Active | Activity [12]: 23% | Kd [13]: 2100 nM | Activity [14]: Active | Activity [15]: inactive | Activity [16]: 60% | IC50 [5]: > 1 µM | IC50 [6]: > 1 µM | IC50 [7]: > 1000 nM | IC50 [8]: > 1000 nM | PB [9]: Active
Structure (SMILES): COc1ccc2nc3cc(Cl)ccc3c(Nc3ccc(O)c(CN4CCN(CCN(C)C)CC4)c3)c2c1
Activity [17]: Active | Activity [18]: Active | Activity [19]: 100% | Activity [20]: Active | Activity [21]: 100% | Activity [22]: Non-Toxic

Activity [12]: 3% | inhibition [23]: inactive
Structure (SMILES): COc1ccc2nc3cc(Cl)ccc3c(Nc3ccc(O)c(CN4CCN(c5ccc(Cl)c(Cl)c5)CC4)c3)c2c1
